Experimental data as given in PubChem BioAssay AID493213 (Broad Institute, 2011).
Where “and” joins values, the source holds several entries; their conditions need not be identical. Equal values may be shown once. Calls of active or inactive are those of the source.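 How the source made its calls: active means dose response lowering luminescence by over half the proteasome blocker control effect, potency within ten times top dose; inactive means change in the opposite direction, plus the rest.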

System: not listed separately
Test: cellular proteasome inhibitors – cell-based, luminescence, U2OS, dry powder, set 3, counter-screen for HIF activator project, dose response (AID 493213)
Conditions: U2OS proteasome chymotrypsin-like activity, Proteasome-Glo luminescence; at 38 µM (top of the series)
Procedure, shortened: (§1)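 repeats = duplicates | test system = U2OS cells | amount = 2,500 U2OS cells per well | schedule = 24 h plating, 4 h compound exposure, 2 h room-temperature reagent | detection = Proteasome-Glo luminescence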

SMILES	activity change, negative = inhibition
O=C(Nc1ncc(-c2ccccc2)o1)c1cc(-c2ccccc2)on1	-53.8% (inactive)
c1ccc(-c2nnc(-c3ccccn3)nc2NCC2CCCCC2)cc1	49.9% (inactive)
Oc1ccc(CN2CCC3CCCCC3C2)c2cccnc12 (configuration not stated)	26.7% (inactive)
c1ccc(-c2nnc(-c3ccccn3)nc2N2CCC(N3CCOCC3)CC2)cc1	16.5% (inactive)
C[C@@H](Nc1nc(-c2ccccn2)nnc1-c1ccccc1)c1ccccc1	79.4% (inactive)
CN1CCN(C(=O)c2cc(-c3ccccc3)on2)CC1	-34.5% (inactive)
C[C@H](Nc1nc(-c2ccccn2)nnc1-c1ccccc1)C1CCCCC1	72.6% (inactive)
CC(C)(C)OC(=O)N1CCN(Cc2ccc(O)c3ncccc23)CC1	3.79% (inactive)
c1ccc(-c2nnc(-c3ccccn3)nc2Nc2cnc3ccccc3n2)cc1	-2.5% (inactive)
Oc1ccc(CNC2CCc3ccccc32)c2cccnc12 (configuration not stated)	81.7% (inactive)
O=C(NCc1ccccc1)c1cc(-c2ccccc2)on1	-23.1% (inactive)
CC1CN(Cc2ccc(O)c3ncccc23)CC(C)O1 (configuration not stated)	12% (inactive)
Oc1ccc(CN2CCC(Cc3ccccc3)CC2)c2cccnc12	30.7% (inactive)
c1ccc(-c2ccc(CNc3nc(-c4ccccn4)nnc3-c3ccccc3)cc2)cc1	22% (inactive)
O=C(NCCN1CCOCC1)c1cc(-c2ccccc2)on1	-26.6% (inactive)
c1ccc(-c2nnc(-c3ccccn3)nc2N2CCC(c3ccccc3)C2)cc1 (configuration not stated)	-6.19% (inactive)
O=C(NCCN1CCCCC1)c1cc(-c2ccccc2)on1	-24.8% (inactive)
COc1ccc(CNc2nc(-c3ccccn3)nnc2-c2ccccc2)cc1	53.2% (inactive)
O=C(NCCCn1ccnc1)c1cc(-c2ccccc2)on1	9.43% (inactive)
c1ccc(-c2nnc(-c3ccccn3)nc2N2CCC(C3CCCCC3)C2)cc1 (configuration not stated)	51.6% (inactive)
c1ccc(CCNc2nc(-c3ccccn3)nnc2-c2ccccc2)cc1	43.3% (inactive)
COc1cccc(CNc2nc(-c3ccccn3)nnc2-c2ccccc2)c1	36.9% (inactive)

SMILES	activity change, negative = inhibition
c1ccc(-c2nnc(-c3ccccn3)nc2N2CCN(c3ccncc3)CC2)cc1	10.3% (inactive)
c1ccc(-c2nnc(-c3ccccn3)nc2NCCCN2CCOCC2)cc1	6.94% (inactive)
Clc1cccc(CNc2nc(-c3ccccn3)nnc2-c2ccccc2)c1	46.4% (inactive)
Cc1cccc(CNc2nc(-c3ccccn3)nnc2-c2ccccc2)c1	45.1% (inactive)
c1ccc(CNc2nc(-c3ccccn3)nnc2-c2ccccc2)cc1	25.8% (inactive)
O=C(NCCCN1CCOCC1)c1cc(-c2ccccc2)on1	-24.4% (inactive)
O=C(NCC1CCCCC1)c1cc(-c2ccccc2)on1	-23.5% (inactive)
Cn1c(-c2ccccc2)cnc1NC(=O)c1cc(-c2ccccc2)on1	-10.3% (inactive)
O=C(c1cc(-c2ccccc2)on1)N1CCC(N2CCOCC2)CC1	-8.89% (inactive)
CN(C)c1nc(-c2ccccn2)nnc1-c1ccccc1	10.9% (inactive)
c1ccc(-c2nnc(-c3ccccn3)nc2NCC2CCOCC2)cc1	6.73% (inactive)
c1ccc(-c2nnc(-c3ccccn3)nc2Nc2nc3ccccc3s2)cc1	28.5% (inactive)
Cn1c(NC(=O)c2cc(-c3ccccc3)on2)nc2ccccc21	-1.13% (inactive)
Cc1ccc(Nc2nc(-c3ccccn3)nnc2-c2ccccc2)cn1	-25% (inactive)
CN1CCN(c2nc(-c3ccccn3)nnc2-c2ccccc2)CC1	20.7% (inactive)
CC(Nc1nc(-c2ccccn2)nnc1-c1ccccc1)c1ccccc1 (configuration not stated)	22.8% (inactive)
O=C(Nc1nnc(-c2ccccc2)s1)c1cc(-c2ccccc2)on1	-5.17% (inactive)
Cc1ccccc1CNc1nc(-c2ccccn2)nnc1-c1ccccc1	29.7% (inactive)
c1ccc(-c2nnc(-c3ccccn3)nc2NCC2CC2)cc1	-6.55% (inactive)
Cc1ccc(CNc2nc(-c3ccccn3)nnc2-c2ccccc2)cc1	14.3% (inactive)
OCC1CCN(c2nc(-c3ccccn3)nnc2-c2ccccc2)CC1	6.32% (inactive)
c1ccc(-c2nnc(-c3ccccn3)nc2NCc2ccccn2)cc1	1.56% (inactive)

SMILES	activity change, negative = inhibition
Cc1ccc(CNc2nc(-c3ccccn3)nnc2-c2ccccc2)cc1C	76.7% (inactive)
c1ccc(-c2nnc(Nc3nc(-c4ccccn4)nnc3-c3ccccc3)s2)cc1	-5.61% (inactive)
Cc1ccccc1CNC(=O)c1cc(-c2ccccc2)on1	-46.6% (inactive)
Oc1ccc(CNC2Cc3ccccc3C2)c2cccnc12	26.4% (inactive)
C[C@@H](Nc1nc(-c2ccccn2)nnc1-c1ccccc1)C1CCCCC1	133% (inactive)
c1ccc(-c2cccc(CNc3nc(-c4ccccn4)nnc3-c3ccccc3)c2)cc1	26.9% (inactive)
CC(C)(C)c1ccc(CNc2nc(-c3ccccn3)nnc2-c2ccccc2)cc1	37.7% (inactive)
Cc1ccc(NC(=O)c2cc(-c3ccccc3)on2)cn1	14.5% (inactive)
c1ccc(-c2nnc(-c3ccccn3)nc2NCc2cccnc2)cc1	14.6% (inactive)
O=C(Nc1cnc2ccccc2c1)c1cc(-c2ccccc2)on1	-16.4% (inactive)
c1ccc(-c2nnc(-c3ccccn3)nc2NCCc2ccccn2)cc1	16.8% (inactive)
O=C(c1cc(-c2ccccc2)on1)N1CCC(CO)CC1	-22.3% (inactive)
OCC1CCN(Cc2ccc(O)c3ncccc23)CC1	51.9% (inactive)
Oc1ccc(CN2CCc3ccccc3C2)c2cccnc12	65.3% (inactive) and 46.7% (inactive)
c1ccc(-c2csc(Nc3nc(-c4ccccn4)nnc3-c3ccccc3)n2)cc1	-8.99% (inactive)
Cn1c(-c2ccccc2)cnc1Nc1nc(-c2ccccn2)nnc1-c1ccccc1	6.25% (inactive)
CC(C)(C)CCNc1nc(-c2ccccn2)nnc1-c1ccccc1	145% (inactive) and 67.4% (inactive)
COc1ccccc1N1CCN(Cc2ccc(O)c3ncccc23)CC1	27.2% (inactive)
C=CCNc1nc(-c2ccccn2)nnc1-c1ccccc1	4.88% (inactive)
N#CC1(c2ccccc2)CCN(Cc2ccc(O)c3ncccc23)CC1	48.4% (inactive)
Cc1cccc(Nc2nc(-c3ccccn3)nnc2-c2ccccc2)n1	-11.6% (inactive)
OCCCNc1nc(-c2ccccn2)nnc1-c1ccccc1	-5.89% (inactive)

System: U2OS proteasome chymotrypsin-like activity, Proteasome-Glo luminescence
Test: as above
Conditions: not given
Procedure, shortened: as §1

SMILES	AC50 [µM]
CC(C)(C)CCNC(=O)c1cc(-c2ccccc2)on1	36.5
Cc1cccc(NC(=O)c2cc(-c3ccccc3)on2)n1	17.3
CCCCNC(=O)c1cc(-c2ccccc2)on1	21.5
c1ccc(-c2cnc(Nc3nc(-c4ccccn4)nnc3-c3ccccc3)s2)cc1	2.42
O=C(Nc1ccc2ccccc2n1)c1cc(-c2ccccc2)on1	29.1
O=C(Nc1ncc2ccccc2n1)c1cc(-c2ccccc2)on1	28.1
O=C(NCCCO)c1cc(-c2ccccc2)on1	3.88
O=C(NCC1CC1)c1cc(-c2ccccc2)on1	33.7
CN(C)CCNC(=O)c1cc(-c2ccccc2)on1	33.4
O=C(c1cc(-c2ccccc2)on1)N1CCN(c2ccncc2)CC1	2.52
Cc1cccc(CNC(=O)c2cc(-c3ccccc3)on2)c1	39.4
